Hits are enriched below; roughly 2.9% of the tested compounds scored in any of these assays.
Kir21 inh – inhibitors of mouse Kir2.1 inward-rectifier potassium channel; Inward rectifier potassium channel 2 (Mus musculus), P35561; HEK293-Kir2.1, FluxOR thallium flux fluorescence; hits give low values; B-score at 10 µM; actives 0.85% (n = 310,000);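 active = fluorescence ratio B-score at or below minus 3 SD of library scores, with starting-brightness B-score within 2 SD, cut at about -4.2 in these data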;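 note: channel flux triggered by added potassium and thallium sulfate stimulus; B-score of peak minus minimum fluorescence over baseline after thallium stimulus; more negative B-score means stronger Kir2.1 block with less thallium influx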
Target sequence (P35561 whole entry, looked up): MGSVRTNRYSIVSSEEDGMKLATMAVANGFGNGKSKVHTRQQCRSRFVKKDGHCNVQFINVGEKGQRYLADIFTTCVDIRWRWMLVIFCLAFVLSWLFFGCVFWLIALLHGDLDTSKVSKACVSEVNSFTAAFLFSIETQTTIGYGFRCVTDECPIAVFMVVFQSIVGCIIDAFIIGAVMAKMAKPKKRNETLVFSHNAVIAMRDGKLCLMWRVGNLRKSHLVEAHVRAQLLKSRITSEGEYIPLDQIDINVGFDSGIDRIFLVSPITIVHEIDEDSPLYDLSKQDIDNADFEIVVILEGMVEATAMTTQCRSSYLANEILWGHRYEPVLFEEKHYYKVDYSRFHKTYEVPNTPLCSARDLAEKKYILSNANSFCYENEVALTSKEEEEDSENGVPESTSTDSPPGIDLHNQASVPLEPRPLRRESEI
TRPC6 activator – mouse TRPC6 channel activators, primary screen, cell-based, HEK293, membrane potential dye | Short transient receptor potential channel 6 (Mus musculus), Q61143 | HEK293-TRPC6 membrane potential dye fluorescence; hits give high values | B-score at 10 µM | actives 0.13% (n = 310,000) | AID 2550, 2010;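 active = B-score of the integrated fluorescence ratio above library mean plus 3 SD, and starting fluorescence ratio within library mean plus 5 SD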;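 note: higher score means more depolarization so channel activation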
TRPC6 inhibitor – mouse TRPC6 channel inhibitors, primary screen, cell-based, HEK293, membrane potential dye. B-score at 10 µM. actives 1.1% (n = 310,000). AID 2553, 2010. ACh-evoked depolarization; hits give low values. Short transient receptor potential channel 6 (Mus musculus), Q61143;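 active = B-score under library mean minus 3 SD, initial fluorescence not abnormally high, positive integrated signal ratio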;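 note: B-score derived from integrated fluorescence ratio over the kinetic read; more negative B-score means stronger inhibition of depolarization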
TRPC4 PAM – positive allosteric modulators of TRPC4, primary screen, cell-based, mouse TRPC4beta, HEK293 mu-opioid, Fluo-4 calcium; DAMGO EC20, Fluo-4 Ca2+ flux; hits give high values; B-score at 10 µM; Short transient receptor potential channel 4 (Mus musculus), Q9QUQ5; actives 0.42% (n = 310,000); AID 2227, 2009;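 active = B-score of calcium response area above 5 SD of library B-scores, with initial fluorescence ratio within 5 SD of library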;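 note: B-score of integrated fluorescence ratio over time as area under calcium response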
TRPC4 agonist – activators of mouse TRPC4 channel, primary screen, Fluo4 calcium, HEK293 TRPC4beta/mu-opioid cells. B-score at 10 µM. Fluo4 calcium fluorescence; hits give high values. Short transient receptor potential channel 4 (Mus musculus), Q9QUQ5. actives 0.49% (n = 310,000);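 active = B-score above 5 SD of library B-scores, and initial fluorescence ratio not above library mean plus 5 SD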;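 note: positive B-score marks a calcium rise read as TRPC4 activation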
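Test system: HEK293 cells stably co-expressing mouse TRPC4beta and mu-opioid receptor | Schedule: Fluo4 dye loading 45 min at room temperature, 110 s recording | Measured by: Kinetic Fluo4 calcium fluorescence, 5 s baseline at 1 Hz | Evaluation: B score of integrated ratio | Controls: Buffer (low) and maximal DAMGO (high)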
TRPC4 inh – inhibitors of mouse TRPC4 channel, primary screen, Fluo4 calcium, HEK293 TRPC4beta/mu-opioid cells | Short transient receptor potential channel 4 (Mus musculus), Q9QUQ5 | DAMGO-evoked Fluo4 calcium flux; hits give low values | B-score at 10 µM | actives 0.39% (n = 300,000) | AID 2247, 2010;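 active = B-score over 3 SD under the library average, no early fluorescence shift, positive overall ratio signal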
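test system = HEK293 cells with stable TRPC4beta plus mu-opioid receptor expression | detection = Fluo4 Ca2+ flux fluorescence | read-out = integrated fluorescence ratio relative to baseline, converted to per-well B score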
TRPC4 spec 2 – mouse TRPC4 off-target activity of TRPC6 inhibitors, second screen | shares compounds with TRPC6 inhibitor | HEK293 TRPC4/MOR, membrane potential dye fluorescence; channel activated by saturating DAMGO dose | inhibition, % at 10 µM | actives 42% (n = 920);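 active = compounds whose fluorescence signal differed from control wells by over 3 SD, either direction, in both duplicate plates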
TRPC4 spec – mouse TRPC4 modulation by TRPC6 hits, confirmation, selectivity assay for TRPC6 inhibitor project, cell-based, HEK293 TRPC4/mu-opioid, membrane potential dye. actives 61% (n = 920). activity change, negative = inhibition, % at 10 µM. AID 2777, 2010. membrane potential fluorescence. shares compounds with TRPC6 inhibitor;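 active = rise or fall in signal beyond 3 SD of buffer-only wells in both replicate plates, either sign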;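 note: integrated kinetic ratio of fluorescence range over baseline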
HEK293 MPD ctr 2-1 – nonspecific membrane potential effects, parental HEK293, confirmation, counter-screen for TRPC6 inhibitor project, cell-based, second counter screen | parental HEK293 membrane potential dye fluorescence; maximal acetylcholine challenge after compound addition | actives 31% (n = 920) | signal change vs control, % at 10 µM | shares compounds with TRPC6 inhibitor;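 active = membrane potential signal moving either way by over 3 SD of the maximum-effect control, in both duplicate plates, meaning non-specific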
HEK293 MPD ctr-1 – membrane potential modulation in parental HEK293, confirmation, counter-screen for TRPC6 inhibitor project, cell-based; membrane potential signal change, % at 10 µM; actives 60% (n = 920); shares compounds with TRPC6 inhibitor; parental HEK293 membrane potential dye fluorescence; AID 2780, 2010;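 active = membrane potential signal shifting up or down by more than 3 SD of buffer-only wells, on both duplicate plates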
HEK293 MPD ctr-2 – parental HEK293 membrane potential modulation, confirmation, counter-screen for TRPC6 modulator project, cell-based | shares compounds with TRPC6 inhibitor | membrane potential dye fluorescence | membrane potential signal change, % at 10 µM | actives 51% (n = 2,400) | AID 488924, 2010;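 active = membrane potential signal moves up or down beyond 5 SD from buffer-only wells, on both duplicate plates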
HEK293 MPD ctr 2-2 – second counter-screen for TRPC6 modulators: effect in parental HEK293 cells; inhibition, % at 10 µM; actives 14% (n = 2,400); membrane potential dye fluorescence; after compound, maximal acetylcholine stimulation; shares compounds with TRPC6 inhibitor;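 active = membrane potential signal drops by more than 5 SD from the mean control signal, in both duplicate plates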;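 note: plate controls were acetylcholine ECmax control wells for no effect and buffer only wells for full effect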
TRPC4 ctr mod – TRPC4 modulation by TRPC6 hit compounds, confirmation, selectivity assay for TRPC6 modulator project, cell-based, HEK293 TRPC4/mu-opioid, membrane potential dye, mouse. shares compounds with TRPC6 inhibitor. membrane potential fluorescence. percent change from control (negative = decrease, positive = increase), % at 10 µM. actives 69% (n = 2,400). AID 488927, 2010;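 active = membrane potential signal moved up or down beyond 5 SD of buffer control wells, in both duplicate plates, actives on both sides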;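 note: plate controls were assay buffer wells for no effect and DAMGO maximal-effect wells for full effect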
TRPC4 ctr inh 2 – second selectivity test of TRPC6 modulators against mouse TRPC4; shares compounds with TRPC6 inhibitor; HEK293 TRPC4/mu-opioid, membrane potential dye fluorescence; stimulated with maximal-effect DAMGO; inhibition, % at 10 µM; actives 55% (n = 2,400); AID 488928;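 active = drop in membrane potential signal beyond 5 SD of the control wells in both duplicate plates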;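 note: TRPC4 counter screen for TRPC6 hits run under conditions tuned for TRPC6 not TRPC4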
TRPC6 block conf – mouse TRPC6 channel inhibitors, confirmation, HEK293 cells, membrane potential dye, duplicate | ACh-evoked depolarization | inhibition, % at 10 µM | shares compounds with TRPC6 inhibitor | AID 488960, 2010 | actives 43% (n = 3,300);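 active = fluorescence ratio falls more than 5 SD below the full-stimulation control mean, in both duplicate runs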;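 note: integrated fluorescence ratio of peak minus minimum over baseline after agonist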
TRPC6 act confirm – mouse TRPC6 channel activators, confirmation, HEK293 cells, membrane potential dye, duplicate | shares compounds with TRPC6 inhibitor | HEK293-TRPC6 membrane potential dye fluorescence, FDSS | activation, % at 10 µM | actives 11% (n = 2,800) | AID 488961, 2010;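 active = ratio signal rise beyond 5 SD above unstimulated control wells' mean, seen in both duplicate runs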;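 note: plate controls were buffer EC0 wells for no effect and acetylcholine ECmax response for full effect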
The depositor's hits bear a star; i = inactive; / = not tested or not shown.

SMILES | Kir21 inh | TRPC6 activator | TRPC6 inhibitor | TRPC4 PAM | TRPC4 agonist | TRPC4 inh | HEK293 MPD ctr-2 | HEK293 MPD ctr 2-2 | TRPC4 ctr mod | TRPC4 ctr inh 2 | TRPC6 block conf | TRPC6 act confirm | others
COc1ccc(-c2nc(C#N)c(NCCCN(C)C)o2)cc1OC | -0.12 | i | -6.37* | i | i | i | i | i | i | i | i | i
Cc1ccc(C)c(N2CCN(CCCNC(=O)Cn3cc4c(n3)CCC(C)C4)CC2)c1 (stereo unspecified) | -4.73* | 13.9* | i | i | i | i | 93.5%* | i | 15.5%* | 61.5%* | i | i
CC(C)c1ccc(N=C2N=C(N)c3ccccc32)cc1 | -4.45* | i | -6.08* | i | i | i | i | i | -29.0%* | 77.0%* | 73.0%* | i
CCc1ccc(/C=C2\C(=N)N3N=C(CC(=O)N4CCCCC4)SC3=NC2=O)cc1 | -1.31 | i | i | i | i | i | / | / | / | / | / | /
Cc1cccc(NS(=O)(=O)c2ccc(Oc3ccccc3)cc2)n1 | -2.23 | i | -6.34* | i | i | i | i | i | 8.5%* | i | i | i
C=C(C)Cn1c(C2CC(=O)N(Cc3ccccc3)C2)nc2ccccc21 (stereo unspecified) | -2.53 | i | i | i | i | i | / | / | / | / | / | /
COc1ccc(C(=O)N/C(=C\c2ccc3c(c2)OCO3)C(=O)NCCc2nc3ccccc3[nH]2)cc1 | 1.14 | i | i | i | i | i | / | / | / | / | / | /
O=S(=O)(CC(CN1CCCCC1)N1CCCCC1)c1ccc2ccccc2c1 (stereo unspecified) | 0.43 | i | i | i | i | i | / | / | / | / | / | /
COC(=O)c1ccc(Nc2cc(C)nc3ccc(C)cc23)cc1 | -1.54 | i | -7.25* | i | i | i | / | / | / | / | i | i | TRPC4 spec 2=i;TRPC4 spec=-21.8%*;HEK293 MPD ctr 2-1=i;HEK293 MPD ctr-1=-299.0%*
CCCCn1c(N)c(N(CC(C)C)C(=O)c2ccc(S(=O)(=O)N3CCCCC3)cc2)c(=O)[nH]c1=O | -0.54 | i | i | i | i | i | / | / | / | / | / | /
CN(C)C(=O)CCSc1nnc(-c2ccncc2)o1 | -0.73 | i | i | i | i | i | / | / | / | / | / | /
COc1ccc(Cl)cc1NC(=O)CCNC(=O)Cn1ccc2ccccc2c1=O | -0.75 | i | i | i | i | i | / | / | / | / | / | /
Cc1ccc(-c2nnc(N(C)C(=O)c3cccnc3)s2)cc1 | -1.71 | i | i | i | i | i | / | / | / | / | / | /
CCCN(CCC)CCCNc1ccc(C(=O)Nc2cccc(OC)c2)cc1[N+](=O)[O-] | -0.91 | i | -7.33* | i | i | i | / | / | / | / | i | i | TRPC4 spec 2=55.0%*;TRPC4 spec=-18.0%*;HEK293 MPD ctr 2-1=i;HEK293 MPD ctr-1=i
Cc1cccn2c(=O)c3cc(C(=O)NC4CCCC4)c(=N)n(C4CCCC4)c3nc12 | 0.97 | i | -5.19* | i | i | i | -151.0%* | i | -54.5%* | 48.0%* | 49.0%* | i
Cc1cccc(OCCCCN2CCNCC2)c1 | -2.23 | i | i | i | i | i | / | / | / | / | / | /
N#CCn1cnc2c(oc3ccccc32)c1=O | 0.94 | i | i | i | i | i | / | / | / | / | / | /
CSCc1cc(N(C)c2ccccc2)nc(-c2ccccn2)n1 | 0.53 | i | -7.16* | i | i | i | / | / | / | / | i | i | TRPC4 spec 2=i;TRPC4 spec=i;HEK293 MPD ctr 2-1=i;HEK293 MPD ctr-1=i
O=C(Oc1ccc(F)c(F)c1)c1ccc2c(=O)n3c(nc2c1)CCC3 | -0.35 | i | -5.11* | i | i | i | i | i | i | i | i | i
Cc1cc(NC(=O)CCC(=O)N(CCC(C)C)C(C(=O)NCC2CCCO2)c2ccccc2C)no1 (stereo unspecified) | -0.66 | i | i | i | i | i | / | / | / | / | / | /
COCCNC(=S)N(CCc1c(C)[nH]c2ccc(Cl)cc12)Cc1cccnc1 | 0.02 | i | -7.04* | i | i | i | / | / | / | / | i | i | TRPC4 spec 2=i;TRPC4 spec=i;HEK293 MPD ctr 2-1=i;HEK293 MPD ctr-1=i

Bioassay records (PubChem)
